This note sets out measurements from ChEMBL document CHEMBL1155986, “Discovery of 4H-pyrazolo[1,5-a]pyrimidin-7-ones as potent inhibitors of hepatitis C virus polymerase” (Bioorg Med Chem Lett, 2009).

A short description of assay [1]: Inhibition of HCV NS5B deltaC21 polymerase assessed as [3H]GTP incorporation after 3 hrs by scintillation proximity assay. On the set-up: species or system Hepacivirus hominis. Particulars: for pIC50: read-out: IC50; call rule not given here. The method in brief: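 Scintillation proximity assay with the NS5B Δ21 construct at 50 nM, using a polyC/oligoG template/primer with raised GTP and [3H]-GTP levels. The reaction ran 3 h at room temperature, and labelled GTP incorporation was read by scintillation counting.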
(In general: SPA uses beads or plates that emit light when radiolabelled molecules are held near them.)

A short description of assay [2]: Inhibition of HCV NS5B deltaC55 polymerase assessed as [3H]GTP incorporation after 50 min by scintillation proximity assay. More on the design: species or system Hepacivirus hominis. The gist of the method: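 NS5B Δ55 construct (6 nM) with biotinylated oligoG12/polyC template/primer, [3H]-GTP and unlabelled GTP, in 20 mM HEPES pH 7.3, 7.5 mM DTT, 10 mM MgCl2, 60 mM NaCl, BSA and RNasIN. Reactions ran 50 min at room temperature, were stopped with streptavidin SPA beads containing 100 mM EDTA, and were scintillation counted. IC50 came from single experiments over 11 twofold dilutions, accepted only if the positive internal control fell within its SD range.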

The subject of the next assay is Hepatitis C virus. Description: Antiviral activity against HCV by cell-based replicon assay. It is filed as functional, Hepacivirus hominis. On the technique in general: A replicon is a self-replicating genome or part of one, used to study replication in cells.

pIC50: −log10 of the molar value. A value given as a limit tells only on which side of the number the result lay.

On to `O=C(O)c1cc2[nH]c(-c3ccc(OCc4ccccc4)cc3)c(CC3CCCCC3)c(=O)n2n1`, for which the pIC50 – broadly, the negative decadic logarithm of the IC50, by convention in mol/L – in assay [1] is 6.40; in assay [2], 5.42.
With `O=C(N[C@H](C(=O)O)c1ccc(O)cc1)c1cc2[nH]c(-c3ccco3)c(C3CCCCC3)c(=O)n2n1`, in assay [1], the pIC50 was 6.70.
`O=C(O)c1cc2[nH]c(-c3ccc(OCc4ccccc4)cc3)c(-c3ccccc3)c(=O)n2n1`: the results for the pIC50 in assay [1] and in assay [2] were < 4.90 and < 4.30, respectively.
Take `O=C(O)c1cc2[nH]c(-c3ccc(OCc4ccccc4)cc3)c(C3CCCCC3)c(=O)n2n1`: the pIC50 is 6.00 in assay [1] and 5.82 in assay [2].
`C=CCc1c(-c2ccc(OCc3ccccc3)cc2)[nH]c2cc(C(=O)O)nn2c1=O`: the pIC50 is < 4.90 in assay [1] and < 4.30 in assay [2].
Turning to `O=C(NS(=O)(=O)Cc1ccccc1)c1cc2[nH]c(-c3ccco3)c(C3CCCCC3)c(=O)n2n1`, the negative-log IC50 (pIC50) in assay [1] is 6.74.
For the molecule `CC(C)Cc1c(-c2ccc(OCc3ccccc3)cc2)[nH]c2cc(C(=O)O)nn2c1=O`, the pIC50 in assay [1] is 5.02; in assay [2], 4.82.
As for `O=C(N[C@@H](Cc1ccc(O)cc1)C(=O)O)c1cc2[nH]c(-c3ccco3)c(C3CCCCC3)c(=O)n2n1`, the pIC50 in assay [1] was 7.15.
`O=C(O)c1cc2[nH]c(-c3ccc(OCc4cccc(C(F)(F)F)c4)cc3)c(C3CCCCC3)c(=O)n2n1`: the figures for the negative-log IC50 (pIC50) in assay [1] and in assay [2] were 6.05 and 5.74, respectively.
Regarding `O=C(O)c1cc2[nH]c(-c3ccc(-c4ccccc4)cc3)c(C3CCCCC3)c(=O)n2n1`, the values for the negative logarithm of the IC50 (pIC50) in assay [1] and in assay [2] were 5.51 and 5.48, respectively.
With `CC(C)CCc1c(-c2ccc(OCc3ccccc3)cc2)[nH]c2cc(C(=O)O)nn2c1=O`, the figures for the pIC50 in assay [1] and in assay [2] were 5.82 and 5.24, respectively.
As to `O=C(O)c1cc2[nH]c(-c3ccc(OCc4ccccc4)cc3)c(CC3CCC3)c(=O)n2n1`, the figures for the pIC50 in assay [1] and in assay [2] were 5.55 and 5.06, respectively.
Turning to `O=C(N[C@H](Cc1ccc(O)cc1)C(=O)O)c1cc2[nH]c(-c3ccco3)c(C3CCCCC3)c(=O)n2n1`, the negative-log IC50 (pIC50) in assay [1] is 6.52.
With `COC(=O)[C@H](Cc1c[nH]c2ccccc12)NC(=O)c1cc2[nH]c(-c3ccco3)c(C3CCCCC3)c(=O)n2n1`, the pIC50 in assay [1] was 6.57.
Regarding `O=C(O)c1cc2[nH]c(-c3ccc(OCc4ccccc4)cc3)c(CCC3CCCCC3)c(=O)n2n1`, the pIC50 in assay [1] was 6.77; in assay [2], 6.22.
In the case of `C=CCCc1c(-c2ccc(OCc3ccccc3)cc2)[nH]c2cc(C(=O)O)nn2c1=O`, the pIC50 was 5.17 in assay [1] and 4.82 in assay [2].
With `O=C(N[C@@H](Cc1c[nH]cn1)C(=O)O)c1cc2[nH]c(-c3ccco3)c(C3CCCCC3)c(=O)n2n1`, the pIC50 in assay [1] is 6.19.
For the molecule `O=C(N[C@@H](Cc1ccc(O)cc1)C(=O)O)c1cc2[nH]c(-c3cccc(F)c3)c(C3CCCCC3)c(=O)n2n1`, the negative-log IC50 (pIC50) in assay [1] is 6.17.
Take `COCCc1c(-c2ccc(OCc3ccccc3)cc2)[nH]c2cc(C(=O)O)nn2c1=O`: the pIC50 was 5.43 in assay [1] and 4.89 in assay [2].
Take `O=C(O)c1cc2[nH]c(-c3ccc(Oc4cccc(C(F)(F)F)c4)cc3)c(C3CCCCC3)c(=O)n2n1`: in assay [1], the IC50 result is recorded as “Not Active”. The negative-log IC50 (pIC50) in assay [2] is 6.03.
With `O=C(O)c1cc2[nH]c(-c3cccc(F)c3)c(C3CCCCC3)c(=O)n2n1`, the pIC50 in assay [1] is 6.42; in assay [2], 5.64.
Consider `O=C(N[C@@H](Cc1c[nH]c2ccccc12)C(=O)O)c1cc2[nH]c(-c3cccc(F)c3)c(C3CCCCC3)c(=O)n2n1`, for which, in assay [1], the pIC50 was 6.64.
Take `O=C(O)c1cc2[nH]c(-c3ccc(Oc4cccc(Cl)c4)cc3)c(C3CCCCC3)c(=O)n2n1`: the IC50 entry in assay [1] is “Not Active”. Besides, the pIC50 in assay [2] was 5.48.
On to `COc1cccc(Oc2ccc(-c3[nH]c4cc(C(=O)O)nn4c(=O)c3C3CCCCC3)cc2)c1`, for which the IC50 result in assay [1] is “Not Active”. In addition, in assay [2], the pIC50 is 6.05.
Regarding `CC(C)=CCCc1c(-c2ccc(OCc3ccccc3)cc2)[nH]c2cc(C(=O)O)nn2c1=O`, the pIC50 in assay [1] is 5.46; in assay [2], 5.00.
Regarding `O=C(O)c1cc2[nH]c(-c3ccc(OCc4ccccc4)cc3)c(Cc3ccccc3)c(=O)n2n1`, the negative logarithm of the IC50 (pIC50) is 5.38 in assay [1] and 5.05 in assay [2].
In the case of `O=C(N[C@@H](Cc1c[nH]c2ccccc12)C(=O)O)c1cc2[nH]c(-c3cccs3)c(C3CCCCC3)c(=O)n2n1`, the pIC50 in assay [1] was 6.70.
For `O=C(O)c1cc2[nH]c(-c3ccc(OCc4ccccc4)cc3)c(CCc3ccccc3)c(=O)n2n1`, the pIC50 in assay [1] was 5.92; in assay [2] it was 5.66.
`O=C(N[C@@H](Cc1c[nH]c2ccccc12)C(=O)O)c1cc2[nH]c(-c3ccco3)c(C3CCCCC3)c(=O)n2n1` registered an Activity with Hepatitis C virus of 50 µM. For the same molecule, the pIC50 in assay [1] was 7.30.
Take `O=C(O)c1cc2[nH]c(-c3ccc(Cc4ccccc4)cc3)c(C3CCCCC3)c(=O)n2n1`: the pIC50 is 5.59 in assay [1] and 5.40 in assay [2].
Turning to `O=C(O)c1cc2[nH]c(-c3cccs3)c(C3CCCCC3)c(=O)n2n1`, the pIC50 in assay [1] is 5.96; in assay [2] it was 5.19.
As to `COc1cccc(COc2ccc(-c3[nH]c4cc(C(=O)O)nn4c(=O)c3C3CCCCC3)cc2)c1`, the pIC50 is 6.00 in assay [1] and 5.92 in assay [2].
`O=C(O)c1cc2[nH]c(-c3ccc(OCc4ccccc4)cc3)c(CC3CCCO3)c(=O)n2n1` (stereo not drawn): the results for the pIC50 in assay [1] and in assay [2] were 5.00 and < 4.90, respectively.
`O=C(O)c1cc2[nH]c(-c3ccc(OCc4cccc(OC(F)(F)F)c4)cc3)c(C3CCCCC3)c(=O)n2n1`: the negative-log IC50 (pIC50) in assay [1] is 5.82; in assay [2], 5.66.
Consider `O=C(O)c1cc2[nH]c(-c3ccc(Oc4ccccc4)cc3)c(C3CCCCC3)c(=O)n2n1`, for which, in assay [1], the IC50 entry is recorded as “Not Active”. In addition, the pIC50 in assay [2] is 5.20.
With `O=C(O)c1cc2[nH]c(-c3ccco3)c(C3CCCCC3)c(=O)n2n1`, the values for the pIC50 in assay [1] and in assay [2] were 6.54 and 5.55, respectively.
Consider `O=C(O)c1cc2[nH]c(-c3ccc(OCc4ccccc4)cc3)c(CCCc3ccccc3)c(=O)n2n1`, for which the pIC50 was 5.60 in assay [1] and 5.23 in assay [2].
Turning to `COc1ccc(-c2[nH]c3cc(C(=O)O)nn3c(=O)c2C2CCCCC2)cc1`, in assay [1], the IC50 entry is given as “Not Active”. Further, the pIC50 in assay [2] was 5.41.
For the molecule `O=C(N[C@@H](Cc1c[nH]c2ccccc12)C(=O)O)c1cc2[nH]c(-c3ccoc3)c(C3CCCCC3)c(=O)n2n1`, the pIC50 in assay [1] was 7.22.
